# The source made the active and inactive calls. The rule behind the calls is not given here.
# Assays:
# NCI-H3255 [1] = test: Induction of apoptosis in human H3255 cells assessed as early apoptotic cells at 250 nM after 48 hrs by Annexin V-FITC/PI staining based flow cytometry (reference value: 3.22%); type: functional
# NCI-H3255 [2] = test: Induction of apoptosis in human H3255 cells assessed as viable cells at 250 nM after 48 hrs by Annexin V-FITC/PI staining based flow cytometry (reference value: 87.9%); type: functional; conditions: NCI-H3255, 48 h, read-out: Activity
# NCI-H3255 [3] = test: Induction of apoptosis in human H3255 cells assessed as late apoptotic cells at 1000 nM after 48 hrs by Annexin V-FITC/PI staining based flow cytometry (reference value: 1.77%); type: functional
# A-431 [4] = test: Induction of apoptosis in human A431 cells assessed as viable cells at 250 nM after 48 hrs by Annexin V-FITC/PI staining based flow cytometry (reference value: 90.3%); type: functional; conditions: A-431, 48 h, read-out: Activity
# A-431 [5] = test: Induction of apoptosis in human A431 cells assessed as late apoptotic cells at 250 nM after 48 hrs by Annexin V-FITC/PI staining based flow cytometry (reference value: 2.11%); type: functional
# A-431 [6] = test: Induction of apoptosis in human A431 cells assessed as necrotic cells at 500 nM after 48 hrs by Annexin V-FITC/PI staining based flow cytometry (reference value: 4.16%); type: functional
# A-431 [7] = test: Induction of apoptosis in human A431 cells assessed as late apoptotic cells at 1000 nM after 48 hrs by Annexin V-FITC/PI staining based flow cytometry (reference value: 2.11%); type: functional
# HCC827 [8] = test: Induction of apoptosis in human HCC827 cells assessed as viable cells at 250 nM after 48 hrs by Annexin V-FITC/PI staining based flow cytometry (reference value: 94.6%); type: functional; conditions: HCC827, 48 h, read-out: Activity
# HCC827 [9] = test: Induction of apoptosis in human HCC827 cells assessed as early apoptotic cells at 250 nM after 48 hrs by Annexin V-FITC/PI staining based flow cytometry (reference value: 2.83%); type: functional
# HCC827 [10] = test: Induction of apoptosis in human HCC827 cells assessed as late apoptotic cells at 250 nM after 48 hrs by Annexin V-FITC/PI staining based flow cytometry (reference value: 1.15%); type: functional
# HCC827 [11] = test: Induction of apoptosis in human HCC827 cells assessed as viable cells at 500 nM after 48 hrs by Annexin V-FITC/PI staining based flow cytometry (reference value: 94.6%); type: functional; conditions: HCC827, 48 h, read-out: Activity
# HCC827 [12] = test: Induction of apoptosis in human HCC827 cells assessed as viable cells at 1000 nM after 48 hrs by Annexin V-FITC/PI staining based flow cytometry (reference value: 94.6%); type: functional; conditions: HCC827, 48 h, read-out: Activity
# HCC827 [13] = test: Induction of apoptosis in human HCC827 cells assessed as necrotic cells at 1000 nM after 48 hrs by Annexin V-FITC/PI staining based flow cytometry (reference value: 1.41%); type: functional
# NCI-H1975 [14] = test: Induction of apoptosis in human NCI-H1975 cells assessed as early apoptotic cells at 250 nM after 48 hrs by Annexin V-FITC/PI staining based flow cytometry (reference value: 2.07%); type: functional
# NCI-H1975 [15] = test: Induction of apoptosis in human NCI-H1975 cells assessed as late apoptotic cells at 250 nM after 48 hrs by Annexin V-FITC/PI staining based flow cytometry (reference value: 1.91%); type: functional
# NCI-H1975 [16] = test: Induction of apoptosis in human NCI-H1975 cells assessed as early apoptotic cells at 1000 nM after 48 hrs by Annexin V-FITC/PI staining based flow cytometry (reference value: 2.07%); type: functional
# NCI-H1975 [17] = test: Induction of apoptosis in human NCI-H1975 cells assessed as late apoptotic cells at 1000 nM after 48 hrs by Annexin V-FITC/PI staining based flow cytometry (reference value: 1.91%); type: functional
# NCI-H1975 [18] = test: Induction of apoptosis in human NCI-H1975 cells assessed as necrotic cells at 1000 nM after 48 hrs by Annexin V-FITC/PI staining based flow cytometry (reference value: 2.31%); type: functional
# A-431 [19] = test: Induction of apoptosis in human A431 cells assessed as early apoptotic cells after 48 hrs by Annexin V-FITC/PI staining based flow cytometry; type: functional, cell-based
# [20] = Half life in Sprague-Dawley rat at 30 mg/kg, po by UPLC-MS/MS analysis; type: ADME, organism-based; conditions: in vivo
# Summary of the method: (§1)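 Four female and four male Sprague-Dawley rats, 200-220 g, fasted 12 h, then given a single oral dose of 30 mg/kg as a 0.5% CMC-Na suspension. Blood sampled at 0.083, 0.25, 0.5, 1, 2, 4, 8 and 24 h, plasma separated by centrifugation at 4000 r/min for 10 min, and analysed by UPLC–MS/MS. Parameters reported as mean ± SD, n=6.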
# [21] = Cmax in Sprague-Dawley rat at 30 mg/kg, po by UPLC-MS/MS analysis; type: ADME, organism-based; design: dose 30 mg/kg, route oral; conditions: in vivo; summary of the method: as §1
# [22] = MRT (0 to t) in Sprague-Dawley rat at 30 mg/kg, po by UPLC-MS/MS analysis; type: ADME, organism-based; conditions: in vivo
# Summary of the method: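 Male and female Sprague-Dawley rats (200–220 g) were fasted 12 h and given a single oral dose of 30 mg/kg as a 0.5% CMC-Na suspension. Blood was sampled at 0.083, 0.25, 0.5, 1, 2, 4, 8 and 24 h and centrifuged at 4000 r/min for 10 min. Plasma was quantified by UPLC–MS/MS.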
# Rattus norvegicus = test: Volume of distribution in Sprague-Dawley rat at 30 mg/kg, po by UPLC-MS/MS analysis; type: ADME, organism-based; conditions: in vivo
# Summary of the method: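 Sprague-Dawley rats (four female, four male; 200-220 g) were fasted 12 h and given a single oral 30 mg/kg dose as a 0.5% CMC-Na suspension. Blood was drawn at 0.083, 0.25, 0.5, 1, 2, 4, 8 and 24 h and centrifuged at 4000 r/min for 10 min. Samples were quantified by UPLC–MS/MS; parameters are reported for n=6.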
# PC-9 = test: Antitumor activity against human PC9 cells xenografted in BALB/C nude mouse assessed as decrease in tumor volume at 15 to 30 mg/kg, ip qd administered for 19 days measured for 23 days; type: functional, organism-based
# Summary of the method: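 Six-week-old BALB/C-nu mice given 2×10^6 PC-9 cells subcutaneously in the right flank. At tumour size ~0.2-0.4 cm³, randomised, 5 mice/group. Dosed ip daily for 19 days at 15 or 30 mg/kg, vehicle DMSO:Span-80:ddH₂O = 2:1:50; vehicle-treated control group. Tumour volume = (W²×L)/2. Tumours weighed.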
# Mus musculus [23] = test: In vivo inhibition of AKT phosphorylation in tumor of BALB/C nude mouse xenografted with human PC9 cells at 15 to 30 mg/kg, ip qd administered for 19 days by immunoblot method; type: functional, organism-based
# Mus musculus [24] = test: In vivo inhibition of AKT phosphorylation in tumor of BALB/C nude mouse xenografted with human PC9 cells at 15 to 30 mg/kg, ip qd administered for 19 days by immunohistochemical analysis; type: functional, organism-based
smiles,measurement,setting,value
COc1cccc(Nc2cc(Nc3cc(OC)ccc3OC)ncn2)c1,Activity,NCI-H3255 [1],13.3%
same,viability at 0.25 µM,NCI-H3255 [2],79.2%
same,Activity,NCI-H3255 [3],10.6%
same,viability at 0.25 µM,A-431 [4],79.3%
same,Activity,A-431 [5],6.5%
same,Activity,A-431 [6],5.66%
same,Activity,A-431 [7],13%
same,viability at 0.25 µM,HCC827 [8],61.9%
same,Activity,HCC827 [9],15.5%
same,Activity,HCC827 [10],10.2%
same,viability at 0.5 µM,HCC827 [11],61.8%
same,viability at 1 µM,HCC827 [12],53.4%
same,Activity,HCC827 [13],12.6%
same,Activity,NCI-H1975 [14],22.6%
same,Activity,NCI-H1975 [15],13.5%
same,Activity,NCI-H1975 [16],27.8%
same,Activity,NCI-H1975 [17],18.2%
same,Activity,NCI-H1975 [18],7.56%
same,Activity,A-431 [19],Dose-dependent effect
same,half-life,[20],4.17 h
same,Cmax,[21],1060 ng/mL
same,MRT last,[22],6.66 h
same,Vd,Rattus norvegicus,0.03 L/kg
same,Activity,PC-9,Active
same,inhibition,Mus musculus [23],Active
same,inhibition,Mus musculus [24],Active
